Laboratory results published in article PMC9321963 (Birth Defects Research, 2022).
pIC50: −log10 of the molar value. Values joined by “and” are separate entries in the source; they are usually repeats but may differ in a detail not shown here. Equal values may be shown once. Read-outs that look alike come from different tables or passages of the source.

Key:
[1] = Toxicokinetics, rat DRF EFD study; type: in vivo; conditions: for AUC(0-t) / Cmax / Tmax: female, Sprague-Dawley (Crl:CD SD), rat, plasma, po, 60 mg/kg/day, rat DRF EFD, 60 mg/kg/day oral; for Cmax: C max; for Tmax: T max
[2] = Toxicokinetics, rat main EFD study; type: in vivo; conditions: for Tmax / AUC(0-t) / Cmax: female, Sprague-Dawley (Crl:CD SD), rat, plasma, po; for AUC(0-t) / Cmax: rat main EFD; for Cmax: C max
[3] = Toxicokinetics, rat investigative EFD study; type: in vivo; conditions: for Tmax / AUC(0-t) / Cmax: female, rat, plasma, po; for AUC(0-t) / Cmax: rat investigative EFD; for Cmax: C max
pregnant rats [4] = experiment: Rat DRF embryofetal developmental toxicity study; type: in vivo; conditions: rat DRF EFD
[5] = Rat investigative embryofetal developmental toxicity study; type: in vivo; conditions: female, Sprague-Dawley, rat, in vivo, oral
Method in brief: (§1)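 Crl:OFA SD naïve time-mated females, 25 per group (plug day = GD0), under GLP and ICH S5(R2). Oral daily doses of 20, 40 or 60 mg/kg/day were given GD6–GD17; an extra 60 mg/kg/day group was dosed only GD8–GD11 (diaphragm formation). Suspension vehicle: 20% w/w Kolliphor HS 15 / 50% w/w PEG 400 in water. CO2 euthanasia and necropsy on GD21. Maternal endpoints were recorded, plus fetal weight, external and visceral exams.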

pregnant rats [6] = experiment: as above; type: in vivo; conditions: rat investigative EFD; for mean maternal body weight gain, % of controls: dosing and post dose periods
Method in brief: as §1

pregnant rabbits = experiment: Rabbit EFD studies; type: in vivo
PI4Kα [7] = molecular target: T1, PI4Kα (Homo sapiens, UniProt P42356); experiment: ADP-Glo Kinase Assay, PI4Kα; type: biochemical
PI3Kγ = PI3Kγ (Homo sapiens, UniProt P48736); experiment: ADP-Glo Kinase Assay, PI3Kγ; type: biochemical
PI3Kδ = PI3Kδ (Homo sapiens, UniProt O00329); experiment: ADP-Glo Kinase Assay, PI3Kδ; type: biochemical
[8] = human, male, ref McCarthy et al. ([2020]), cited from earlier work
PI4Kβ = PI4Kβ (Homo sapiens, UniProt Q9UBF8); conditions: chemoproteomic profiling, ref Paquet et al., [2017]; cited from earlier work
PI4Kα [9] = molecular target: T1, PI4Kα; conditions: chemoproteomic profiling, ref Paquet et al., [2017]; cited from earlier work
[10] = 2 mg/kg/day, 2 mg/kg/day oral, GD6
[11] = 2 mg/kg/day, 2 mg/kg/day oral, GD17
[12] = 6 mg/kg/day, 6 mg/kg/day oral, GD6
[13] = 6 mg/kg/day, 6 mg/kg/day oral, GD17
[14] = 20 mg/kg/day, 20 mg/kg/day oral, GD6
[15] = 20 mg/kg/day, 20 mg/kg/day oral, GD17
[16] = Sprague-Dawley (Crl: OFA SD), 40 mg/kg/day, 40 mg/kg/day oral, GD6
[17] = Sprague-Dawley (Crl: OFA SD), 40 mg/kg/day, 40 mg/kg/day oral, GD17
[18] = Sprague-Dawley, 20 mg/kg/day, 20 mg/kg/day oral, GD6
[19] = Sprague-Dawley, 20 mg/kg/day, 20 mg/kg/day oral, GD17
[20] = 60 mg/kg/day, only dosed GD8 to GD11

T1 sequence (P42356 whole entry): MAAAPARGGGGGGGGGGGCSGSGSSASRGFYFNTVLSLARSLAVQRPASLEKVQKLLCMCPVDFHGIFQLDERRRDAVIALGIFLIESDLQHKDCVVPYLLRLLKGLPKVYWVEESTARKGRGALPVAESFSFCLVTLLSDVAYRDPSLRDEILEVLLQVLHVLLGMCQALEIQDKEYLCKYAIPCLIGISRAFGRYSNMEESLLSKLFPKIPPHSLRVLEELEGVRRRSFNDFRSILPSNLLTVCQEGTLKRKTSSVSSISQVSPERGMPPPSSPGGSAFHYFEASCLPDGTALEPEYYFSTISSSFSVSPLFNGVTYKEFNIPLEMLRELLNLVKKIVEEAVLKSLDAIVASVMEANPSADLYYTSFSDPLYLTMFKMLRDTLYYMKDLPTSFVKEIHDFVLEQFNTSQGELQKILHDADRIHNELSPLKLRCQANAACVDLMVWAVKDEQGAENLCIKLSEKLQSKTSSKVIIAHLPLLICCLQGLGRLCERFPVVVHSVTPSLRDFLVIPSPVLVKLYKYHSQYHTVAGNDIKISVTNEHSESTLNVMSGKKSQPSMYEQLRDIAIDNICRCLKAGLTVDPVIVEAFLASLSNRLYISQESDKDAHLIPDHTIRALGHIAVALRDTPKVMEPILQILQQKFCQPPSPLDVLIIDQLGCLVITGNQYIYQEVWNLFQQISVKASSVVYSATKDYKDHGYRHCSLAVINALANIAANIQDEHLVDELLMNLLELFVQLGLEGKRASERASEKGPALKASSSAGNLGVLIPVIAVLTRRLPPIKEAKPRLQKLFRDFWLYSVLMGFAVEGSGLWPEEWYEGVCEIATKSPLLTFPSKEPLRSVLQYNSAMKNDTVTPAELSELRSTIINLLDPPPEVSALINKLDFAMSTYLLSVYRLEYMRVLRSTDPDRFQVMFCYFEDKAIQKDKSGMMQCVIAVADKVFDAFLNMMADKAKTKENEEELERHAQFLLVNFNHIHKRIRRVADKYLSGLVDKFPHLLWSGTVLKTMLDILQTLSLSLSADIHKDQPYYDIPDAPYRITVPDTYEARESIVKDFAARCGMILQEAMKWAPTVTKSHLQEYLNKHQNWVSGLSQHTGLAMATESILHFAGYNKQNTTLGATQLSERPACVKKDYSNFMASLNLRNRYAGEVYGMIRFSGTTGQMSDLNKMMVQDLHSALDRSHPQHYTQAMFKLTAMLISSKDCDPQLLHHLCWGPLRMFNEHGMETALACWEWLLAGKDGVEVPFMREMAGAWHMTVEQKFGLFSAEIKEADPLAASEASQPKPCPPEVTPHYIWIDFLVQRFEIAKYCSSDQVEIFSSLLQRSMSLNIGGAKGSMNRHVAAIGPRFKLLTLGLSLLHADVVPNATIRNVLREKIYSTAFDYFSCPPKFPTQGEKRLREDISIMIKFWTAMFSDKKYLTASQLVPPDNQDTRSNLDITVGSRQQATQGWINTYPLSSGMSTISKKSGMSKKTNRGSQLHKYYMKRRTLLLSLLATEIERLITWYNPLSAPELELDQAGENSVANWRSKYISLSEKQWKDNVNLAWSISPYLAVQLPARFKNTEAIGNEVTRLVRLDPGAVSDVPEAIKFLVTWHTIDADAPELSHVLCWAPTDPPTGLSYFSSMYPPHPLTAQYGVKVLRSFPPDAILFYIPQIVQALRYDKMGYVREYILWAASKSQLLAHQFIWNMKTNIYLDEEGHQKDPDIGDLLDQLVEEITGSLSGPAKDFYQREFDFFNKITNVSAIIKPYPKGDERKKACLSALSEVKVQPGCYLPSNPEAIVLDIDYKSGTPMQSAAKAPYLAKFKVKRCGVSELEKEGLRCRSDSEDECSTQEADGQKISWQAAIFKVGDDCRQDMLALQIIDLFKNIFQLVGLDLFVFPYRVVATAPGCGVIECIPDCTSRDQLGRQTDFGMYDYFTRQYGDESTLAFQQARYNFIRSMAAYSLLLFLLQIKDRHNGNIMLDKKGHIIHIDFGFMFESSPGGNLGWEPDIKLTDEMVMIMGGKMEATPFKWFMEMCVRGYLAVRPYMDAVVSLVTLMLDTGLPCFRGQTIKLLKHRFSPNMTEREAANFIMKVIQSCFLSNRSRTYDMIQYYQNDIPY
Sequence of PI3Kδ (O00329 whole entry): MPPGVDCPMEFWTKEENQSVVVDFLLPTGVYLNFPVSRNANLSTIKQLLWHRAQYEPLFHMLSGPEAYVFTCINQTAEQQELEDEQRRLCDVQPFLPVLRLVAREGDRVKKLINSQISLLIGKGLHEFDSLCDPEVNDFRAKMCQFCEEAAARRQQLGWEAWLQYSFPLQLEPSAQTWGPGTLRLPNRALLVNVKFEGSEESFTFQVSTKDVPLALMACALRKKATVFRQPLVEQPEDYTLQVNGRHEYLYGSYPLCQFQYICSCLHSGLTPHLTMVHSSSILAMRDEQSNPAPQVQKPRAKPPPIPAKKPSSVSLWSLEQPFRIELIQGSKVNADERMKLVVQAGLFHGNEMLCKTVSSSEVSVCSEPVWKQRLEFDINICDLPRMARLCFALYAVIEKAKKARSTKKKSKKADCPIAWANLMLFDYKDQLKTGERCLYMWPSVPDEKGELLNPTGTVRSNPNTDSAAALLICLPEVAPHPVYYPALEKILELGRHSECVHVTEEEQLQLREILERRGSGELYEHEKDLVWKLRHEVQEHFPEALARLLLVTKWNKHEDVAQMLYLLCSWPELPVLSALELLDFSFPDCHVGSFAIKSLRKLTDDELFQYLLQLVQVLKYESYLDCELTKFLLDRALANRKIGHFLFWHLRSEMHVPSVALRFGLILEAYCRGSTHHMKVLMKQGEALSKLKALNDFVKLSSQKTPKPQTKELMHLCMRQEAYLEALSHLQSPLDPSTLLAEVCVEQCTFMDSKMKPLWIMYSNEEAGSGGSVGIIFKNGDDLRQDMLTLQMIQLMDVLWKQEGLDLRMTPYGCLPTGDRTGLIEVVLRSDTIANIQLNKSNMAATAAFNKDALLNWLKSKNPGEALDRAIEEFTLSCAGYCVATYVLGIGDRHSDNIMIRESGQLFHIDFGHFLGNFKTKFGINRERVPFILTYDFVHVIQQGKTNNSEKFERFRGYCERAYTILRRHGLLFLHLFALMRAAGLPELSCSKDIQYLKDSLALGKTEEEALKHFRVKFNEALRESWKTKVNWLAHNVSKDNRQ
Sequence of PI3Kδ (P27986 whole entry partner): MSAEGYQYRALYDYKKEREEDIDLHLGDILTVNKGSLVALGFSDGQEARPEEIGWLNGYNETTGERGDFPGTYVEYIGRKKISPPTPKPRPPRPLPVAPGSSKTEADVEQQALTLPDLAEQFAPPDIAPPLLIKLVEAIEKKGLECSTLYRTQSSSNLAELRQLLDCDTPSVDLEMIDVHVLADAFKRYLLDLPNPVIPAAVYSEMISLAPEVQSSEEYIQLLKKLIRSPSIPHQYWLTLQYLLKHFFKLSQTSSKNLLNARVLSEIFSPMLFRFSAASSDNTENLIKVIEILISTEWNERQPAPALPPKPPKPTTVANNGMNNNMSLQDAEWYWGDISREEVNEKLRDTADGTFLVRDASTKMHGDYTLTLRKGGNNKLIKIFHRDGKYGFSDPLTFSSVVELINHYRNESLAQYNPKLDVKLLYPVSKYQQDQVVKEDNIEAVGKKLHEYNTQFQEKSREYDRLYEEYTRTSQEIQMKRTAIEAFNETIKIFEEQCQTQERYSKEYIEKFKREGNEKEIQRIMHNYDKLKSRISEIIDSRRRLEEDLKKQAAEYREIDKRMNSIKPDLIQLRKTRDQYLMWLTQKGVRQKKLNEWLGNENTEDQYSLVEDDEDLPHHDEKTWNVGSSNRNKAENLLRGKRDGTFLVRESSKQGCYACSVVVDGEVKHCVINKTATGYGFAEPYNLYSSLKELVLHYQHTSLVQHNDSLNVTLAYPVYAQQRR
Sequence of PI4Kβ (Q9UBF8 whole entry): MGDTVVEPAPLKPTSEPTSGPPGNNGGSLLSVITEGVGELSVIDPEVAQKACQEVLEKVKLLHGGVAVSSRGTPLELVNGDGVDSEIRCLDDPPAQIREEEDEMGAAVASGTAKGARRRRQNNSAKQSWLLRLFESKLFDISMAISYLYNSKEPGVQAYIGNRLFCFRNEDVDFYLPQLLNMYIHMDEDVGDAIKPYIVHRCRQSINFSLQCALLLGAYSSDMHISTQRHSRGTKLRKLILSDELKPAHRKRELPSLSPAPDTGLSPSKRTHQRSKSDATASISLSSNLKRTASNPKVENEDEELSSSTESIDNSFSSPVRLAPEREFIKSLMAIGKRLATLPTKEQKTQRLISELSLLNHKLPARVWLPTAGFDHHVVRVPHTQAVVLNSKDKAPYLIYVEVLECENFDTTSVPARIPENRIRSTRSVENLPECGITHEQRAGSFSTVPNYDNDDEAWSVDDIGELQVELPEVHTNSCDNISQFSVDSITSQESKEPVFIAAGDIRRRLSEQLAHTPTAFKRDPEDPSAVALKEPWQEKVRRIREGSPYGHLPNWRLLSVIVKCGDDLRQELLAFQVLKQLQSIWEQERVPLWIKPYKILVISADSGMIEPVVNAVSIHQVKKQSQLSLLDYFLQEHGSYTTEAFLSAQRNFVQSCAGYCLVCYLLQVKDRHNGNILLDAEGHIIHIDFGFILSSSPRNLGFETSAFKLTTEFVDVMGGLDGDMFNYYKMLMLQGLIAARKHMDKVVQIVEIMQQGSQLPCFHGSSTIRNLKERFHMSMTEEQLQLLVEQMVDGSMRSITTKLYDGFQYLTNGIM

CS(=O)(=O)c1ccc(-c2cnc(N)c(-c3ccc(C(F)(F)F)nc3)c2)cc1 [MMV390048]
maximum concentrations achieved in vivo, free ([1]; across rat EFD in vivo studies): 8 µM
AUC(0-t) ([1]; GD6): 229000 ng·h/mL
AUC(0-t) ([1]; GD17): 361000 ng·h/mL
Cmax ([1]; GD6): 15600 ng/mL
Cmax ([1]; GD17): 21300 ng/mL
Tmax ([1]; GD6): 8 h
Tmax ([1]; GD17): 4 h
Maximum exposure (free) ([1]; rat DRF EFD KIT, GD17, 60 mg/kg, 4 hr post dose): 8 μM/L
Tmax ([2]; 2 mg/kg/day): 2 h
AUC(0-t) [2, 10]: 3750 ng·h/mL
AUC(0-t) [2, 11]: 3770 ng·h/mL
Cmax [2, 10]: 680 ng/mL
Cmax [2, 11]: 681 ng/mL
Tmax ([2]; 6 mg/kg/day): 2 h
AUC(0-t) [2, 12]: 19600 ng·h/mL
AUC(0-t) [2, 13]: 21400 ng·h/mL
Cmax [2, 12]: 1380 ng/mL
Cmax [2, 13]: 1600 ng/mL
Tmax ([2]; 20 mg/kg/day): 4 h
AUC(0-t) [2, 14]: 70000 ng·h/mL
AUC(0-t) [2, 15]: 74400 ng·h/mL
Cmax [2, 14]: 4950 ng/mL
Cmax [2, 15]: 5190 ng/mL
Maximum exposure (free) ([2]; rat EFD main KIT, GD17, 20 mg/kg, 4 hr post dose): 2 μM/L
Tmax ([3]; Sprague-Dawley (Crl: OFA SD), 40 mg/kg/day): 7 h
AUC(0-t) [3, 16]: 213000 ng·h/mL
AUC(0-t) [3, 17]: 310000 ng·h/mL
Cmax [3, 16]: 11300 ng/mL
Cmax [3, 17]: 17100 ng/mL
Tmax ([3]; Sprague-Dawley, 20 mg/kg/day): 7 h
AUC(0-t) [3, 18]: 92900 ng·h/mL
AUC(0-t) [3, 19]: 134000 ng·h/mL
Cmax [3, 18]: 5230 ng/mL
Cmax [3, 19]: 7550 ng/mL
Maximum exposure (free) ([3]; rat investigational EFD CRL, GD17, 40 mg/kg, 7 hr post dose): 6.5 μM/L
Female with viable fetuses (pregnant rats [4]; 3 mg/kg/day GD6-GD17): 8/8
Postimplantation loss (%) (pregnant rats [4]; 3 mg/kg/day GD6-GD17): 5.1%
Female with viable fetuses (pregnant rats [4]; 10 mg/kg/day GD6-GD17): 8/8
Fetal BW % from CTL (pregnant rats [4]; 10 mg/kg/day GD6-GD17): −2%
Postimplantation loss (%) (pregnant rats [4]; 10 mg/kg/day GD6-GD17): 1.7%
Female with viable fetuses (pregnant rats [4]; 30 mg/kg/day GD6-GD17): 7/7
Fetal BW % from CTL (pregnant rats [4]; 30 mg/kg/day GD6-GD17): −5%
Heart VSD, fetuses with malformation/total fetuses examined (pregnant rats [4]; 30 mg/kg/day GD6-GD17): 1/43
Heart VSD, litters with malformation/total litters examined (pregnant rats [4]; 30 mg/kg/day GD6-GD17): 1/7
Postimplantation loss (%) (pregnant rats [4]; 30 mg/kg/day GD6-GD17): 5.9%
Treatment‐related skeletal malformations (pregnant rats [4]; 60 mg/kg/day): fused rib, short rib, split sternebra, and fused cervical arch
VSD, number of fetuses (pregnant rats [4]; 60 mg/kg/day): 3 fetuses
VSD, number of litters (pregnant rats [4]; 60 mg/kg/day): 3 litters
hernia of the diaphragm, number of fetuses (pregnant rats [4]; 60 mg/kg/day): 12 fetuses
hernia of the diaphragm, number of litters (pregnant rats [4]; 60 mg/kg/day): 3 litters
Blood vessels IAA, fetuses with malformation/total fetuses examined (pregnant rats [4]; 60 mg/kg/day GD6-GD17): 1/40
Blood vessels IAA, litters with malformation/total litters examined (pregnant rats [4]; 60 mg/kg/day GD6-GD17): 1/8
Female with viable fetuses (pregnant rats [4]; 60 mg/kg/day GD6-GD17): 8/8
Fetal BW % from CTL (pregnant rats [4]; 60 mg/kg/day GD6-GD17): −16%
Heart VSD, fetuses with malformation/total fetuses examined (pregnant rats [4]; 60 mg/kg/day GD6-GD17): 7/40
Heart VSD, litters with malformation/total litters examined (pregnant rats [4]; 60 mg/kg/day GD6-GD17): 3/8
Hernias, fetuses with malformation/total fetuses examined (pregnant rats [4]; 60 mg/kg/day GD6-GD17): 12/40
Hernias, litters with malformation/total litters examined (pregnant rats [4]; 60 mg/kg/day GD6-GD17): 3/8
Postimplantation loss (%) (pregnant rats [4]; 60 mg/kg/day GD6-GD17): 21.9%
litter size (pregnant rats [4]; 60 mg/kg/day, 14 in the control group): 10.6
NOAEL [5]: 20 mg/kg/day
NOAEL for developmental toxicity (pregnant rats [6]): not established
Blood vessels AARS, fetuses with malformation/total fetuses examined (pregnant rats [6]; 20 mg/kg/day GD6-GD17): 2/280
Blood vessels AARS, litters with malformation/total litters examined (pregnant rats [6]; 20 mg/kg/day GD6-GD17): 2/24
Blood vessels ADA, fetuses with malformation/total fetuses examined (pregnant rats [6]; 20 mg/kg/day GD6-GD17): 4/280
Blood vessels ADA, litters with malformation/total litters examined (pregnant rats [6]; 20 mg/kg/day GD6-GD17): 3/24
Blood vessels IAA, fetuses with malformation/total fetuses examined (pregnant rats [6]; 20 mg/kg/day GD6-GD17): 2/280
Blood vessels IAA, litters with malformation/total litters examined (pregnant rats [6]; 20 mg/kg/day GD6-GD17): 2/24
Blood vessels NPT, fetuses with malformation/total fetuses examined (pregnant rats [6]; 20 mg/kg/day GD6-GD17): 1/280
Blood vessels NPT, litters with malformation/total litters examined (pregnant rats [6]; 20 mg/kg/day GD6-GD17): 1/24
Edema, fetuses with malformation/total fetuses examined (pregnant rats [6]; 20 mg/kg/day GD6-GD17): 1/280
Edema, litters with malformation/total litters examined (pregnant rats [6]; 20 mg/kg/day GD6-GD17): 1/24
Female with viable fetuses (pregnant rats [6]; 20 mg/kg/day GD6-GD17): 24/24
Fetal BW % from CTL (pregnant rats [6]; 20 mg/kg/day GD6-GD17): −10%
Heart VSD, fetuses with malformation/total fetuses examined (pregnant rats [6]; 20 mg/kg/day GD6-GD17): 1/280
Heart VSD, litters with malformation/total litters examined (pregnant rats [6]; 20 mg/kg/day GD6-GD17): 1/24
Hernias, fetuses with malformation/total fetuses examined (pregnant rats [6]; 20 mg/kg/day GD6-GD17): 35/280
Hernias, litters with malformation/total litters examined (pregnant rats [6]; 20 mg/kg/day GD6-GD17): 16/24
Postimplantation loss (%) (pregnant rats [6]; 20 mg/kg/day GD6-GD17): 9.6%
females with no viable fetuses, number (pregnant rats [6]; 40 mg/kg/day): 6 females
Blood vessels AARS, fetuses with malformation/total fetuses examined (pregnant rats [6]; 40 mg/kg/day GD6-GD17): 8/97
Blood vessels AARS, litters with malformation/total litters examined (pregnant rats [6]; 40 mg/kg/day GD6-GD17): 8/16
Blood vessels ADA, fetuses with malformation/total fetuses examined (pregnant rats [6]; 40 mg/kg/day GD6-GD17): 9/97
Blood vessels ADA, litters with malformation/total litters examined (pregnant rats [6]; 40 mg/kg/day GD6-GD17): 7/16
Blood vessels IAA, fetuses with malformation/total fetuses examined (pregnant rats [6]; 40 mg/kg/day GD6-GD17): 4/97
Blood vessels IAA, litters with malformation/total litters examined (pregnant rats [6]; 40 mg/kg/day GD6-GD17): 4/16
Blood vessels NPT, fetuses with malformation/total fetuses examined (pregnant rats [6]; 40 mg/kg/day GD6-GD17): 9/97
Blood vessels NPT, litters with malformation/total litters examined (pregnant rats [6]; 40 mg/kg/day GD6-GD17): 6/16
Edema, fetuses with malformation/total fetuses examined (pregnant rats [6]; 40 mg/kg/day GD6-GD17): 1/97
Edema, litters with malformation/total litters examined (pregnant rats [6]; 40 mg/kg/day GD6-GD17): 1/16
Female with viable fetuses (pregnant rats [6]; 40 mg/kg/day GD6-GD17): 16/22
Fetal BW % from CTL (pregnant rats [6]; 40 mg/kg/day GD6-GD17): −24%
Heart Thick VW, fetuses with malformation/total fetuses examined (pregnant rats [6]; 40 mg/kg/day GD6-GD17): 1/97
Heart Thick VW, litters with malformation/total litters examined (pregnant rats [6]; 40 mg/kg/day GD6-GD17): 1/16
Heart VSD, fetuses with malformation/total fetuses examined (pregnant rats [6]; 40 mg/kg/day GD6-GD17): 21/97
Heart VSD, litters with malformation/total litters examined (pregnant rats [6]; 40 mg/kg/day GD6-GD17): 8/16
Hernias, fetuses with malformation/total fetuses examined (pregnant rats [6]; 40 mg/kg/day GD6-GD17): 63/97
Hernias, litters with malformation/total litters examined (pregnant rats [6]; 40 mg/kg/day GD6-GD17): 15/16
Postimplantation loss (%) (pregnant rats [6]; 40 mg/kg/day GD6-GD17): 66.45%
mean maternal body weight gain, % of controls (pregnant rats [6]; 40 mg/kg/day): 41 % of controls
females with no viable fetuses, number (pregnant rats [6]; 60 mg/kg/day): 11 females
mean maternal body weight gain, % of controls (pregnant rats [6]; 60 mg/kg/day): 49 % of controls
Blood vessels AARS, fetuses with malformation/total fetuses examined (pregnant rats [6]; [20]): 12/65
Blood vessels AARS, litters with malformation/total litters examined (pregnant rats [6]; [20]): 12/14
Blood vessels ADA, fetuses with malformation/total fetuses examined (pregnant rats [6]; [20]): 10/65
Blood vessels ADA, litters with malformation/total litters examined (pregnant rats [6]; [20]): 6/14
Blood vessels IAA, fetuses with malformation/total fetuses examined (pregnant rats [6]; [20]): 1/65
Blood vessels IAA, litters with malformation/total litters examined (pregnant rats [6]; [20]): 1/14
Blood vessels NPT, fetuses with malformation/total fetuses examined (pregnant rats [6]; [20]): 10/65
Blood vessels NPT, litters with malformation/total litters examined (pregnant rats [6]; [20]): 6/14
Edema, fetuses with malformation/total fetuses examined (pregnant rats [6]; [20]): 2/65
Edema, litters with malformation/total litters examined (pregnant rats [6]; [20]): 1/14
Female with viable fetuses (pregnant rats [6]; [20]): 14/25
Fetal BW % from CTL (pregnant rats [6]; [20]): −26%
Heart Thick VW, fetuses with malformation/total fetuses examined (pregnant rats [6]; [20]): 3/65
Heart Thick VW, litters with malformation/total litters examined (pregnant rats [6]; [20]): 3/14
Hernias, fetuses with malformation/total fetuses examined (pregnant rats [6]; [20]): 31/65
Hernias, litters with malformation/total litters examined (pregnant rats [6]; [20]): 11/14
Postimplantation loss (%) (pregnant rats [6]; [20]): 79.22% and 79.2%
embryofetal developmental toxicity signals (pregnant rabbits): no signals of concern
pIC50 (PI4Kα [7]): 4.73
pIC50 (PI3Kγ): 5.37
pIC50 (PI3Kδ): 5.09
AUC(0−inf) ([8]; dose 40 mg): 30,320 hr*ng/ml
C max ([8]; dose 40 mg): 272.7 ng/mL
T max ([8]; dose 40 mg): 1.5 h
AUC(0−inf) ([8]; dose 80 mg): 82,680 hr*ng/ml
C max ([8]; dose 80 mg): 561 ng/mL
AUC(0−inf) ([8]; dose 120 mg): 137,800 hr*ng/ml
C max ([8]; dose 120 mg): 1,094 ng/ml
T max ([8]; dose 120 mg): 1 h
binding to human PI4Kβ (PI4Kβ): no binding
binding to human PI4Kα (PI4Kα [9]): no binding
